Measurements as given in ChEMBL document CHEMBL3352170, “Sulfonamides as multifunctional agents for Alzheimer's disease” (Bioorg Med Chem Lett, 2015).
Active and inactive are the calls of the source. The rule behind the calls is not given here.

Assays:
[1] = target: Amyloid-beta precursor protein (Homo sapiens) (UniProt P05067); test: Inhibition of Amyloid beta (1 to 40) (unknown origin) fibril formation at Abeta:compound ratio of 1:10 after 4 days by Thioflavin-T fluorescence assay
How it was run: (§1)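 Aβ fibrillogenesis was measured by quantitative Thioflavin-T fluorescence with Aβ at 100 µM and Aβ:inhibitor at 1:10, or 1:1 for one compound. Signal was normalized to the fluorescence of the inhibitor-free control.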

[2] = target: Amyloid-beta precursor protein (Homo sapiens) (UniProt P05067); test: Stimulation of Amyloid beta (1 to 42) (unknown origin) oligomer assembly at Abeta:compound ratio of 0.0002 after 30 mins by single-site ELISA assay
How it was run: (§2)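 Oligomer formation was read in a single-site streptavidin-based assay using biotinyl-Aβ(1–42) at 0.01 µM. Aβ/inhibitor ratio was 0.0002, with 30 min incubation.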

Cholinesterase [3] = target: T1, Cholinesterase (Homo sapiens, UniProt P06276); test: Inhibition of BuChE (unknown origin) assessed as reduction in S-butyrylthiocholine chloride hydrolysis at 10 uM after 15 mins by Ellman method
How it was run: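 Single-concentration screen of the commercial and synthetic sulfonamides. Read-out is percent inhibition of BuChE activity. Galanthamine serves as the reference standard.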

[4] = target: Amyloid-beta precursor protein (Homo sapiens) (UniProt P05067); test: Stimulation of Amyloid beta (1 to 40) (unknown origin) fibril formation at Abeta:compound ratio of 1:10 after 4 days by Thioflavin-T fluorescence assay; how it was run: as §1
[5] = target: Amyloid-beta precursor protein (Homo sapiens) (UniProt P05067); test: Inhibition of Amyloid beta (1 to 42) (unknown origin) oligomer assembly at Abeta:compound ratio of 0.0002 after 30 mins by single-site ELISA assay; how it was run: as §2
[6] = target: Amyloid-beta precursor protein (Homo sapiens) (UniProt P05067); test: Inhibition of Amyloid beta (1 to 40) (unknown origin) fibril formation at Abeta:compound ratio of 1:10 after 4 days by atomic force microscopy
How it was run: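 Aβ(1–40) was incubated for 4 days with or without inhibitor, at 100 µM Aβ and Aβ:inhibitor 1:10. Fibril morphology was imaged by atomic force microscopy against a solvent-treated control.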

Cholinesterase [7] = target: T1, Cholinesterase; test: Inhibition of BuChE (unknown origin) assessed as reduction in S-butyrylthiocholine chloride hydrolysis after 15 mins by Ellman method
[8] = target: Amyloid-beta precursor protein (Homo sapiens) (UniProt P05067); test: Inhibition of Amyloid beta (1 to 40) (unknown origin) fibril formation at Abeta:compound ratio of 1:1 after 4 days by Thioflavin-T fluorescence assay; details: concentration not given here; how it was run: as §1
[9] = Antioxidant activity assessed as DPPH radical scavenging activity at 10 uM after 30 mins; assay type: physicochemical; details: 0.5 h
Acetylcholinesterase = Acetylcholinesterase (Homo sapiens, UniProt P22303); test: Inhibition of AChE (unknown origin) assessed as reduction in acetylthiocholine iodide hydrolysis after 15 mins by Ellman method
Chain of Acetylcholinesterase (P22303 whole entry): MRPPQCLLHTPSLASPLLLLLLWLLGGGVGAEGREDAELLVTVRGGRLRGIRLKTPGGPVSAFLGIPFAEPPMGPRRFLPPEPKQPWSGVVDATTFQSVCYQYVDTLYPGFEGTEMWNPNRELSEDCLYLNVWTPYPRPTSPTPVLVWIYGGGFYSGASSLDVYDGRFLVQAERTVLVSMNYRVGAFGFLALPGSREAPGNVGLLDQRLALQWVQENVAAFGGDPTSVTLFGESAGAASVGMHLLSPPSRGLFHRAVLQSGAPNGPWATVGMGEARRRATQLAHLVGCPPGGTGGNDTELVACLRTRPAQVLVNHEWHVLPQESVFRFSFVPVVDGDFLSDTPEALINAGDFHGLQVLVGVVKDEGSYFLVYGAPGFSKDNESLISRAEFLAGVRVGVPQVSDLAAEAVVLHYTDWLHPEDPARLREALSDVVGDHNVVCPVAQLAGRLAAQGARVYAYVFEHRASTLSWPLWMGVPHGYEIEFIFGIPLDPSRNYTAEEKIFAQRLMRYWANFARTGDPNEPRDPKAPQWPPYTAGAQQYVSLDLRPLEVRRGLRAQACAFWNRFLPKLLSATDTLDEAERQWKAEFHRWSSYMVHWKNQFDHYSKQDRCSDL

T1 sequence (P06276 whole entry): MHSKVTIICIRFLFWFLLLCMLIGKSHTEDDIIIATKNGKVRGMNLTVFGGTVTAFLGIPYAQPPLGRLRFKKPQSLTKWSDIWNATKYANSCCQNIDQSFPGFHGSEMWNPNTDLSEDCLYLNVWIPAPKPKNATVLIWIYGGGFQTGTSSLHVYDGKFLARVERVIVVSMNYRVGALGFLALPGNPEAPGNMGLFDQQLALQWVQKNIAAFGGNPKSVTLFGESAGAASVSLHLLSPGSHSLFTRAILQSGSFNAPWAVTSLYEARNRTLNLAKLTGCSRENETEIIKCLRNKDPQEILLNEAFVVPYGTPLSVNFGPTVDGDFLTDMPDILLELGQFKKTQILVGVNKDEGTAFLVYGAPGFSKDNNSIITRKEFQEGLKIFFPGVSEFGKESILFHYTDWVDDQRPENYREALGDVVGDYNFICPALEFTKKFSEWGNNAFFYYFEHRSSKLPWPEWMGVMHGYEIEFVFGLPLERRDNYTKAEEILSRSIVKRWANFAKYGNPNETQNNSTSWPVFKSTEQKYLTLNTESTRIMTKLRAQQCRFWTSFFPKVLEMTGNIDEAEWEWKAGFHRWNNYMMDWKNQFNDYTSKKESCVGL
Chain of Amyloid-beta precursor protein (Homo sapiens) (P05067 whole entry): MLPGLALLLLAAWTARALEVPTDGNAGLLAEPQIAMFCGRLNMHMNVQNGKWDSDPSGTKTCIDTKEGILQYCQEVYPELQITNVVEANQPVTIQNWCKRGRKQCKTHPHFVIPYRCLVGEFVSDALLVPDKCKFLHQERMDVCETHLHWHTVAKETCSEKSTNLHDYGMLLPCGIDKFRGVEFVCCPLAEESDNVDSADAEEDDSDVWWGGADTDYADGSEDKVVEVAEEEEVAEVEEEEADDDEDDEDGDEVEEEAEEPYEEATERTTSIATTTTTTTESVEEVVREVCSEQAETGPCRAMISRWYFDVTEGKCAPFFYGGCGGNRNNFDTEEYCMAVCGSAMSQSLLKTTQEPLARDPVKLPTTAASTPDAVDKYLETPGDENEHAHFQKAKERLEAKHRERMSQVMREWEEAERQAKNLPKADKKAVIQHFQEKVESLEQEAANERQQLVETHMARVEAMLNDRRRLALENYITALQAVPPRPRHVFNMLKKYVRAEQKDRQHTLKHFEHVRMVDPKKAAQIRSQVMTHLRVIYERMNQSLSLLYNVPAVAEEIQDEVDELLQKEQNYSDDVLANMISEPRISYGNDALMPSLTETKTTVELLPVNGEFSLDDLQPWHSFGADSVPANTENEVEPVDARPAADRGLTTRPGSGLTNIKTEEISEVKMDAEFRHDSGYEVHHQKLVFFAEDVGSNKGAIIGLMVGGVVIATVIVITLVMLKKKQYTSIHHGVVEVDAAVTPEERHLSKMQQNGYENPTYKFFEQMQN

## O=S(=O)(CCCN1CCOCC1)NCCNc1cccc2ccccc12
[1]
  inhibition: Active
[2]
  Activity: Active

## O=S(=O)(CCCNCCc1c[nH]c2ccccc12)NCCNc1cccc2ccccc12
[1]
  inhibition: Active
[2]
  Activity: Active
Cholinesterase [3]
  inhibition: > 80%

## NS(=O)(=O)c1ccc([N+](=O)[O-])cc1
[4]
  Activity: Active
[5]
  inhibition: < 54%

## O=S(=O)(CCCN1CCC(c2ccccc2)CC1)NCCNc1cccc2ccccc12
[1]; concentration not given here
  inhibition: 87%
[6]
  inhibition: Active
[2]
  Activity: Active
Cholinesterase [3]
  inhibition: 58%
Cholinesterase [7]
  IC50: 5.08 µM

## O=S(=O)(CCCNCCNc1cccc2ccccc12)NCCNc1cccc2ccccc12
[8]
  inhibition: 45%
[2]
  Activity: Active
Cholinesterase [3]
  inhibition: 99%
Cholinesterase [7]
  IC50: 0.93 µM

## O=S(=O)(CCCN1CCN(c2ccccc2)CC1)NCCNc1cccc2ccccc12
[1]
  inhibition: Active
[2]
  Activity: Active
Cholinesterase [3]
  inhibition: > 40%

## CCN(CC)CCCN1C(=O)c2ccccc2S1(=O)=O
[4]
  Activity: Active
[5]
  inhibition: < 54%

## O=S(=O)(CCCN1CCC(Cc2ccccc2)CC1)NCCNc1cccc2ccccc12
[1]; concentration not given here
  inhibition: 60%
[2]
  Activity: Active
Cholinesterase [3]
  inhibition: > 40%

## O=C1c2ccccc2S(=O)(=O)N1CCCN1CCN(Cc2ccccc2)CC1
[4]
  Activity: Active
[5]
  inhibition: inactive

## CCN(CC)CCN1C(=O)c2ccccc2S1(=O)=O
[4]
  Activity: Active
[5]
  inhibition: < 54%

## O=C1c2ccccc2S(=O)(=O)N1CCCN(CCO)CCO
[4]
  Activity: Active
[5]
  inhibition: < 54%

## O=C1c2ccccc2S(=O)(=O)N1CCCN1CCC(O)CC1
[4]
  Activity: Active
[5]
  inhibition: < 54%

## O=S(=O)(CCCN1CCC(O)CC1)NCCNc1cccc2ccccc12
[1]; concentration not given here
  inhibition: 64%
[2]
  Activity: Active

## O=C1c2ccccc2S(=O)(=O)N1CCO
[4]
  Activity: Active
[5]
  inhibition: < 54%

## NS(=O)(=O)c1ccccc1Br
[4]
  Activity: Active
[5]
  inhibition: < 54%

## O=S(=O)(CCCN1CCN(c2ncccn2)CC1)NCCNc1cccc2ccccc12
[1]
  inhibition: Active
[2]
  Activity: Active

## Oc1ccc(/C=C/c2cc(O)cc(O)c2)cc1 [RESVERATROL]
[9]
  Activity: Active

## O=C1NS(=O)(=O)c2ccccc21 [SACCHARIN]
[4]
  Activity: Active
[5]
  inhibition: < 54%
Cholinesterase [3]
  inhibition: 73%
Cholinesterase [7]
  IC50: 3.6 µM

## O=C(NCCCCNC(=O)c1ccc2ccccc2c1)c1ccc2ccccc2c1
[1]
  inhibition: Active
[5]
  inhibition: 99%

## Cl.O=S(=O)(CCCN(CCO)CCO)NCCNc1cccc2ccccc12
[1]
  inhibition: Active
[2]
  Activity: Active
[9]
  Activity: Active

## O=S(=O)(CCCN1CCN(Cc2ccccc2)CC1)NCCNc1cccc2ccccc12
[1]; concentration not given here
  inhibition: 43%
[2]
  Activity: Active
[9]
  Activity: Active
Acetylcholinesterase
  IC50: 0.16 µM
Cholinesterase [3]
  inhibition: 90%
Cholinesterase [7]
  IC50: 2 µM

## COc1ccc(S(N)(=O)=O)cc1
[4]
  Activity: Active
[5]
  inhibition: < 54%

## O=S(=O)(CCCCl)NCCNc1cccc2ccccc12
[1]
  inhibition: Active
[2]
  Activity: Active

## O=C(CCC(=O)NCCNc1cccc2ccccc12)NCCNc1cccc2ccccc12
[1]
  inhibition: Active
[5]
  inhibition: 50%

## CC(NCCCS(=O)(=O)NCCNc1cccc2ccccc12)c1ccccc1 (centres undefined)
[1]
  inhibition: Active
[2]
  Activity: Active
Cholinesterase [3]
  inhibition: > 40%

## O=S(=O)(CCCN1CCN(c2ccccn2)CC1)NCCNc1cccc2ccccc12
[1]
  inhibition: Active
[2]
  Activity: Active
Cholinesterase [3]
  inhibition: > 40%

## Cc1ccccc1S(N)(=O)=O
[4]
  Activity: Active
[5]
  inhibition: < 54%

## CC(C(O)c1ccccc1)N(C)CCCS(=O)(=O)NCCNc1cccc2ccccc12.Cl (centres undefined)
[1]
  inhibition: Active
[2]
  Activity: Active
[9]
  Activity: Active
Cholinesterase [3]
  inhibition: > 40%
